Source: ChEMBL document CHEMBL3396946, “Design, synthesis and pharmacological evaluation of N-[4-(4-(alkyl/aryl/heteroaryl)-piperazin-1-yl)-phenyl]-carbamic acid ethyl ester derivatives as novel anticonvulsant agents” (Bioorg Med Chem Lett, 2015)
The source made the active and inactive calls. The calls are words filed in the database; no cut-off is given here.

Tests used:
[1] = system: Mus musculus; assay: Anticonvulsant activity in intraperitoneally dosed Swiss albino mouse assessed as reduction in electrical stimulus-induced seizures after 0.5 hrs by maximal electroshock seizure test; assay type: functional
How it was run: (§1)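 Adult male Swiss albino mice; test agents given i.p. at 30, 100 and 300 mg/kg, with animals examined 0.5 h and 4.0 h after injection. Value is the minimal dose protecting half or more of the mice; a dash means no activity at 300 mg/kg.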

[2] = system: Mus musculus; assay: Anticonvulsant activity in intraperitoneally dosed Swiss albino mouse assessed as reduction in electrical stimulus-induced seizures after 4 hrs by maximal electroshock seizure test; assay type: functional; how it was run: as §1
[3] = Neurological toxicity in intraperitoneally dosed Swiss albino mouse assessed as motor impairment after 0.5 hrs by rotarod test; assay type: organism-based; conditions: in vivo, ip, read-out: MTD50
[4] = Neurological toxicity in intraperitoneally dosed Swiss albino mouse assessed as motor impairment after 4 hrs by rotarod test; assay type: organism-based; conditions: in vivo, ip, read-out: MTD50
[5] = system: Mus musculus; assay: Anticonvulsant activity in Swiss albino mouse assessed as reduction in clonic seizures at 300 mg/kg, ip after 0.5 hrs by subcutaneous pentylenetetrazole seizure test; assay type: functional, organism-based; set-up: dose 300 mg/kg; how it was run: as §1
[6] = system: Mus musculus; assay: Anticonvulsant activity in Swiss albino mouse assessed as reduction in clonic seizures at 300 mg/kg, ip after 4 hrs by subcutaneous pentylenetetrazole seizure test; assay type: functional, organism-based; set-up: dose 300 mg/kg; how it was run: as §1
[7] = system: Mus musculus; assay: Toxicity in Swiss albino mouse assessed as induction of death following tonic extension at 300 mg/kg, ip after 4 hrs during maximal electroshock seizure test; assay type: organism-based; set-up: dose 300 mg/kg, route intraperitoneal; conditions: in vivo
[8] = system: Mus musculus; assay: Neurological toxicity in Swiss albino mouse assessed as motor impairment at 300 mg/kg, ip after 0.5 hrs by rotarod test; assay type: organism-based; set-up: dose 300 mg/kg, route intraperitoneal; conditions: in vivo
How it was run: (§2)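 Adult male Swiss albino mice dosed i.p. at 30, 100 and 300 mg/kg, examined at 0.5 h and 4.0 h. Neurotoxicity is scored as failure to hold onto the rotating rod, with three successive trials. Value is the minimal dose active in half or more of the mice.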

[9] = system: Mus musculus; assay: Neurological toxicity in Swiss albino mouse assessed as motor impairment at 300 mg/kg, ip after 4 hrs by rotarod test; assay type: organism-based; set-up: dose 300 mg/kg, route intraperitoneal; conditions: in vivo; how it was run: as §2
[10] = system: Mus musculus; assay: Toxicity in Swiss albino mouse assessed as induction of death following tonic extension at 300 mg/kg, ip after 0.5 hrs during maximal electroshock seizure test; assay type: organism-based; set-up: dose 300 mg/kg, route intraperitoneal; conditions: in vivo
[11] = system: Mus musculus; assay: Anticonvulsant activity in intraperitoneally dosed Swiss albino mouse assessed as reduction in clonic seizures after 4 hrs by subcutaneous pentylenetetrazole seizure test; assay type: functional; how it was run: as §1
[12] = system: Mus musculus; assay: Anticonvulsant activity in Swiss albino mouse assessed as reduction in electrical stimulus-induced seizures at 300 mg/kg, ip after 0.5 hrs by maximal electroshock seizure test; assay type: functional, organism-based; set-up: dose 300 mg/kg; how it was run: as §1
[13] = system: Mus musculus; assay: Anticonvulsant activity in intraperitoneally dosed Swiss albino mouse assessed as reduction in clonic seizures after 0.5 hrs by subcutaneous pentylenetetrazole seizure test; assay type: functional; how it was run: as §1
[14] = system: Mus musculus; assay: Toxicity in Swiss albino mouse assessed as induction of sedation at 100 mg/kg, ip after 0.5 hrs during maximal electroshock seizure test; assay type: organism-based; set-up: dose 100 mg/kg, route intraperitoneal; conditions: in vivo
[15] = system: Mus musculus; assay: Anticonvulsant activity in Swiss albino mouse assessed as reduction in electrical stimulus-induced seizures at 300 mg/kg, ip after 4 hrs by maximal electroshock seizure test; assay type: functional, organism-based; set-up: dose 300 mg/kg; how it was run: as §1
[16] = system: Mus musculus; assay: Anticonvulsant activity in Swiss albino mouse model of pentylenetetrazole-induced kindling related chronic epilepsy assessed as reduction in seizure severity score by at 5 mg/kg, ip administered daily for 5 weeks followed by injection of 30 mg/kg, ip PTZ on every alternate day till full kindling development; assay type: functional, organism-based
How it was run: (§3)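 Adult male Swiss albino mice are randomised into seven groups (n = 8; n = 9 for PTZ-only). Treatment is i.p. for 35 days. PTZ is given at 30 mg/kg i.p. on alternate days for 5 weeks. Control mice receive saline; phenobarbital 30 mg/kg i.p. is the reference. Seizure score is rated visually each week. Data are mean ± SEM, ANOVA with Tukey's test.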

[17] = system: Mus musculus; assay: Anticonvulsant activity in Swiss albino mouse model of pentylenetetrazole-induced kindling related chronic epilepsy assessed as reduction in seizure severity score by at 10 to 30 mg/kg, ip administered daily for 5 weeks followed by injection of 30 mg/kg, ip PTZ on every alternate day till full kindling development; assay type: functional, organism-based; how it was run: as §3
[18] = system: Mus musculus; assay: Reduction in MDA level in brain of Swiss albino mouse model of pentylenetetrazole-induced kindling related chronic epilepsy at 5 to 30 mg/kg, ip administered daily for 5 weeks followed by injection of 30 mg/kg, ip PTZ on every alternate day till full kindling development by spectrophotometry; assay type: functional, organism-based
How it was run: (§4)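 PTZ-kindled mice (30 mg/kg i.p. on alternate days for 5 weeks) receive i.p. treatment (5, 10, 20, 30 mg/kg) for 35 days. At the end, mice are killed under ether and brains stored at -20 °C for up to 10 h. Readouts are GSH (µg/g wet tissue), MDA (nmol/µg protein), GSH-Px (U/g protein) and NO (µmol/g protein). n = 8 per group (PTZ group n = 6); mean ± SEM, ANOVA with Tukey's test.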

[19] = system: Mus musculus; assay: Increase in GSH level in brain of Swiss albino mouse model of pentylenetetrazole-induced kindling related chronic epilepsy at 5 to 30 mg/kg, ip administered daily for 5 weeks followed by injection of 30 mg/kg, ip PTZ on every alternate day till full kindling development by Ellman's reagent based assay; assay type: functional, organism-based; how it was run: as §4
[20] = system: Mus musculus; assay: Increase in GSH-Px level in brain of Swiss albino mouse model of pentylenetetrazole-induced kindling related chronic epilepsy at 5 to 30 mg/kg, ip administered daily for 5 weeks followed by injection of 30 mg/kg, ip PTZ on every alternate day till full kindling development; assay type: functional, organism-based; how it was run: as §4
[21] = system: Mus musculus; assay: Reduction in nitric oxide level in brain of Swiss albino mouse model of pentylenetetrazole-induced kindling related chronic epilepsy at 10 to 30 mg/kg, ip administered daily for 5 weeks followed by injection of 30 mg/kg, ip PTZ on every alternate day till full kindling development by Griess reagent based assay; assay type: functional, organism-based; how it was run: as §4
[22] = system: Mus musculus; assay: Reduction in nitric oxide level in brain of Swiss albino mouse model of pentylenetetrazole-induced kindling related chronic epilepsy at 5 mg/kg, ip administered daily for 5 weeks followed by injection of 30 mg/kg, ip PTZ on every alternate day till full kindling development by Griess reagent based assay; assay type: functional, organism-based; how it was run: as §4
[23] = system: Mus musculus; assay: Anticonvulsant activity in Swiss albino mouse model of pentylenetetrazole-induced kindling related chronic epilepsy assessed as reduction in incidence and seizure severity score by at 30 mg/kg, ip administered daily for 5 weeks followed by injection of 30 mg/kg, ip PTZ on every alternate day till full kindling development; assay type: functional, organism-based
How it was run: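 Adult Swiss albino male mice, randomised to seven groups (n = 8; PTZ group n = 9). Test drug given i.p. over 35 days, with PTZ 30 mg/kg i.p. on alternate days for 5 weeks. Seizures scored visually each week. Mean score ± SEM compared by ANOVA with Tukey's test.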

SMILES	MED50 [1] [mg/kg]	MED50 [2] [mg/kg]	Activity [5]	Activity [6]	Activity [8]	Activity [9]	MED50 [11] [mg/kg]	Activity [12]	Activity [15]	also measured
CCOC(=O)Nc1ccc(N2CCN(c3ccncc3)CC2)cc1	100	300	inactive	inactive	–	–	–	–	–	TD50 at 0.5 h [3]: 300 mg/kg; TD50 at 4 h [4]: 100 mg/kg; Activity [7]: Toxic
CCOC(=O)Nc1ccc(N2CCN(c3ncccn3)CC2)cc1	100	300	inactive	inactive	Non-toxic	Non-toxic	–	–	–	Activity [10]: Toxic
CCOC(=O)Nc1ccc(N2CCN(C(c3ccccc3)c3ccccc3)CC2)cc1	–	300	inactive	–	Non-toxic	Non-toxic	300	inactive	–	–
CCOC(=O)Nc1ccc(N2CCN(c3ccccc3)CC2)cc1	30	300	–	–	Non-toxic	Non-toxic	300	–	–	MED50 [13]: 300 mg/kg
CCOC(=O)Nc1ccc(N2CCN(c3ccc(Cl)cc3)CC2)cc1	100	300	–	–	–	–	100	–	–	MED50 [13]: 100 mg/kg; Activity [14]: Toxic
CCOC(=O)Nc1ccc(N2CCN(c3ccccn3)CC2)cc1	100	100	inactive	inactive	–	–	–	–	–	TD50 at 0.5 h [3]: 100 mg/kg; TD50 at 4 h [4]: 100 mg/kg
NC(=O)N1c2ccccc2C=Cc2ccccc21 [CARBAMAZEPINE]	30	100	–	–	–	–	300	–	–	MED50 [13]: 100 mg/kg; TD50 at 0.5 h [3]: 100 mg/kg; TD50 at 4 h [4]: 300 mg/kg
CCOC(=O)Nc1ccc(N2CCN(C)CC2)cc1	–	–	inactive	inactive	Non-toxic	Non-toxic	–	inactive	inactive	–
CCC1(C)CC(=O)NC1=O (stereo unspecified) [ETHOSUXIMIDE]	–	–	–	–	Non-toxic	Non-toxic	300	inactive	inactive	MED50 [13]: 100 mg/kg
CCOC(=O)Nc1ccc(N2CCN(c3ccc(C(C)=O)cc3)CC2)cc1	30	100	–	–	Non-toxic	Non-toxic	100	–	–	MED50 [13]: 100 mg/kg; Activity [16]: Active; Activity [17]: Active; Activity [18]: Active; Activity [19]: Active; Activity [20]: Active; Activity [21]: Active; Activity [22]: inactive
CCOC(=O)Nc1ccc(N2CCN(CC)CC2)cc1	–	–	inactive	inactive	Non-toxic	Non-toxic	–	inactive	inactive	–
CCCC(CCC)C(=O)O [VALPROIC ACID]	–	–	inactive	–	Non-toxic	Non-toxic	300	inactive	inactive	–
CCOC(=O)Nc1ccc(N2CCN(C(=O)c3ccco3)CC2)cc1	–	100	inactive	inactive	Non-toxic	Non-toxic	–	inactive	–	–
CCOC(=O)Nc1ccc(N2CCN(c3ccc(F)cc3)CC2)cc1	–	300	inactive	inactive	Non-toxic	Non-toxic	–	inactive	inactive	–
CCOC(=O)Nc1ccc(N2CCN(c3ccc(OC)cc3)CC2)cc1	100	–	inactive	–	Non-toxic	Non-toxic	100	–	inactive	–
CCOC(=O)Nc1ccc(N2CCN(C(=O)c3ccccc3)CC2)cc1	–	100	inactive	–	–	–	300	inactive	–	TD50 at 0.5 h [3]: 300 mg/kg; TD50 at 4 h [4]: 300 mg/kg
O=C1NC(=O)C(c2ccccc2)(c2ccccc2)N1 [PHENYTOIN]	30	30	inactive	inactive	–	–	–	–	–	–
CCOC(=O)Nc1ccc(N2CCN(Cc3ccccc3)CC2)cc1	100	100	inactive	inactive	Non-toxic	Non-toxic	–	–	–	–
CCC1(c2ccccc2)C(=O)NC(=O)NC1=O	–	–	–	–	–	–	–	–	–	Activity [23]: Active
